The data set is described as follows: Toxicity liver stage against HepG2, at 10uM. In kind it is cell-based. On the set-up: test concentration 10 uM, cell line HepG2-A16-CD81EGFP. The conditions noted are these: human, HepG2-A16-CD81EGFP cells; read-out: INHIBITION
An outline of the steps:
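Uninfected HepG2-A16-CD81EGFP cells, 3 × 10^3 per well, 1536-well, plated on prespotted compound at 10 μM final, parasite-free screening media added to match infected plates; puromycin 10 μM positive, DMSO 0.5% negative; run in parallel with 48 h PbLuc assay at 37 °C, 5% CO2; viability by CellTiter-Glo luminescence, normalized to controls.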

The results in this text go back to ChEMBL document CHEMBL4513216, “Probing the Open Global Health Chemical Diversity Library for Multistage-Active Starting Points for Next-Generation Antimalarials” (ACS Infect Dis, 2020).

In the case of `Cn1nc(COc2cccnc2)c2c1CCN(Cc1ccco1)C2`, the cytotoxicity at 10 µM is -5.57%. Regarding `c1ccc(Cc2noc(-c3ccc(NCC4COCCO4)nc3)n2)cc1` (stereo unspecified), the cytotoxicity at 10 µM came to 6.42%. `NS(=O)(=O)c1ccc(N2CCN(CCCc3cn[nH]c3)CC2)cc1`: the cytotoxicity at 10 µM is -145%. On to `CCc1ccc(OCCN(C)C(=O)c2ccncc2Cl)cc1`, for which the cytotoxicity at 10 µM was -2.91%. As for `Cc1nc(CNC2CC(=O)N(CCc3cccc(Cl)c3)C2)c[nH]1` (stereo unspecified), the cytotoxicity at 10 µM was -133%. In the case of `CC(C)c1cc(C(=O)N2CCN(c3cccc(C(=O)O)c3)CC2)n(C)n1`, the cytotoxicity at 10 µM was -2.95%.

Consider `CC(C)(C)c1ncc(CNc2ccccc2SCCC(N)=O)s1`, for which the cytotoxicity at 10 µM was 55.4%.

With `Cc1occc1C(=O)N1CC[C@H]2C[C@@H](c3nnc(C4CC4)o3)O[C@@H]2C1`, the cytotoxicity at 10 µM is -111%.

`COc1ccc(C(=O)NCC(c2cccn2C)N2CCCC2)c(OC)c1` (stereo unspecified): the cytotoxicity at 10 µM is 1.31%. On to `Cc1noc(-c2c[nH]nc2C2CCCN2C(=O)c2ccccc2)c1C` (stereo unspecified), for which the cytotoxicity at 10 µM is -8.77%.

`CCc1c(C)sc2c1c(N)nc(=O)n2CCCN(C)C`: the cytotoxicity at 10 µM amounted to 2.06%. With `O=C1CO[C@@H]2CN(S(=O)(=O)c3ccccc3F)C[C@H]2N1` the figure was 0.0416%; with `CCCS(=O)(=O)NCCc1ncc(C)s1`, -9.31%; with `CN(C)CCNC(=O)c1sccc1N(C)S(=O)(=O)c1ccc(Cl)cc1`, 2.38%. For `Cc1cc(NC(=O)CO)nn1-c1ccc(Cl)cc1Cl`, the cytotoxicity at 10 µM was -142%. With `CC(C)c1ncc(CNC2(c3ccc(Cl)cc3)CC2)cn1` the figure was -32.3%. With `COc1ccc(OCC(=O)NS(=O)(=O)c2cc(C)ccc2C)cc1` the figure was 7.19%; with `Cc1cc(NC(=O)N2CCCC2C(C)(C)O)c2ncccc2c1` (stereo unspecified), 6.87%; with `COCCN(C)c1cnn(C)c(=O)c1Br`, 1.09%. With `c1ccc(-c2noc(CN3CCc4cncnc4C3)n2)nc1` the figure was -2.97%; with `CCCOC(=O)N1CCCC2(CCN(Cc3cccc(C#N)c3)C2)C1` (stereo unspecified), -4.59%; with `COc1ccc(Cc2ncc3c(n2)CN(C(=O)CO)C3)cc1`, 0.624%. Regarding `O=C(C1CCC1)N1CCN(Cc2cccnc2)[C@H]2CS(=O)(=O)C[C@H]21`, the cytotoxicity at 10 µM came to 1.02%. With `CCc1nc(CNC2CCCc3c2cnn3CC)cs1` (stereo unspecified), the cytotoxicity at 10 µM stood at 5.12%. Take `CNC(=O)[C@@]12CCO[C@@H]1CCN(Cc1ccc3c(c1)OCO3)C2`: the cytotoxicity at 10 µM came out at 1.75%. The same measure for `CCOc1cccc(COC(=O)c2cc(Cl)ccn2)n1`: -2.52%. As for `COCCN(C)C[C@H]1CC[C@@H](Cc2ccc3c(cnn3C)c2)O1`, the cytotoxicity at 10 µM worked out at 0.255%.

Take `CN(Cc1cccnc1)CC1CN(C(N)=O)Cc2nccn2C1` (stereo unspecified): the cytotoxicity at 10 µM was -80.3%. For the compound `CC(=O)Nc1ccc([C@@H](O)[C@H]2COCC(=O)N2CC(C)C)cc1`, the cytotoxicity at 10 µM is -6.6%. In the case of `Cc1ccccc1OCC1CCCN(c2cc(N)nc(N)n2)C1` (stereo unspecified), the cytotoxicity at 10 µM was determined as 29%.

Turning to `CCS(=O)(=O)Nc1ccc2oc(C)c(C(C)=O)c2c1`, the cytotoxicity at 10 µM is 7.13%. Regarding `COCCC(=O)NCC1Cn2nnc(-c3cccc(F)c3)c2CO1` (stereo unspecified), the cytotoxicity at 10 µM came to 0.0508%. The same measure for `CCOc1ccc(C(=O)CC(SC2CCCCC2)C(=O)O)cc1` (stereo unspecified): 6.73%. With `Fc1cccc2[nH]c(CN3CCc4cncnc4C3)nc12` the figure was -1.03%; with `O=C(Nc1cccnc1)C1=NN(c2ccccc2)C(=O)CN1`, -7.12%. In the case of `O=C(NCCNc1ncccn1)N1CCCC1c1ccncc1` (stereo unspecified), the cytotoxicity at 10 µM is -4.65%. For `O=C1N[C@H]2OCCC[C@H]2[C@H](c2ccccc2)N1`, the cytotoxicity at 10 µM is -0.675%. Turning to `c1cnnc(N2CCCC(NCc3nnc(-c4ccco4)o3)C2)c1` (stereo unspecified), the cytotoxicity at 10 µM was -0.986%. On to `COC(=O)Nc1cccc(C(=O)N(C)Cc2cccc(O)c2)c1`, for which the cytotoxicity at 10 µM was -5.88%. With `Cn1cc(C(NCCc2ccccn2)c2cccc(F)c2)cn1` (stereo unspecified) the figure was 9.73%; with `Cc1nccn1CCN(C)c1nc(-c2ccc(Cl)cc2)nc2c1CNC2`, -29.5%.

For `CN1CCCCC1(C)C(=O)N1CCC(c2ccccn2)CC1` (stereo unspecified), the cytotoxicity at 10 µM amounted to 1.66%.

On to `CCNc1cc2c(nn1)CCN(C(=O)c1cccc3c1OCCO3)C2`, for which the cytotoxicity at 10 µM was -8.42%. As to `CCCN1CC(NC(=O)Nc2nc(C)n(C(C)C)n2)CC1=O` (stereo unspecified), the cytotoxicity at 10 µM was -3.04%.

With `O=C(NCCc1noc(-c2ccccn2)n1)NCC1CCCC1`, the cytotoxicity at 10 µM is 0.321%. The same measure for `c1cncc(C2COC3(CCN(Cc4ccsc4)CC3)C2)c1` (stereo unspecified): -3.74%; for `COc1ccc(-c2nc(CCNc3nnc(C)c(C)c3C#N)co2)cc1`: -17.2%; for `CCn1cc(S(=O)(=O)N2CCC3(CCCN(CC4CCC4)C3=O)C2)cn1` (stereo unspecified): 2.45%. For the compound `c1ccc(COC2CCN(c3cncc(-n4cccn4)n3)CC2)cc1`, the cytotoxicity at 10 µM was -9.18%. For the compound `Cc1cnc(C)c(N2CCCC(CO)(Cc3cccc(Cl)c3)C2)n1` (stereo unspecified), the cytotoxicity at 10 µM is 7.78%. With `O=C(c1ccsc1)N1CCOC2(CCN(Cc3cccnc3)CC2)C1` the figure was -3.12%; with `CS(=O)(=O)c1ccccc1-n1cc(NC(=O)CC2C=CCC2)cn1` (stereo unspecified), 1.78%.

As for `O=C(Cn1ccnc1)N(CCO)CCSc1ccc(Cl)cc1`, the cytotoxicity at 10 µM came to 4.38%. Regarding `O=S(=O)(NCC1COc2ccccc2C1)N1CCCC1` (stereo unspecified), the cytotoxicity at 10 µM is -7.74%. With `O=C(C1CCC2(CCN(CC3CCOCC3)CC2)O1)N1CCCCO1` (stereo unspecified), the cytotoxicity at 10 µM turned out to be 1.08%. In the case of `CCC(CO)N(Cc1ccsc1)Cc1c(C)nn(C)c1Cl` (stereo unspecified), the cytotoxicity at 10 µM was 17.8%.

`CC(=O)N1CCCC1c1nc(CN(C)C(=O)C(C)C)cc(N(C)C)n1` (stereo unspecified): the cytotoxicity at 10 µM is -2.62%. Consider `CC(C)N(CCNC(=O)c1ccc(S(=O)(=O)NC2CC2)cc1)C(C)C`, for which the cytotoxicity at 10 µM was -65.8%. With `CC(NCC1CCN(CCO)CC1)c1ccc(C(F)(F)F)cc1` (stereo unspecified) the figure was -7.28%.

With `CCn1ccnc1CN1CCN(CC(=O)NC(C2CC2)C2CC2)CC1`, the cytotoxicity at 10 µM was -19.4%. The same measure for `Cc1nc(-c2c(C)noc2C)cc(C2CCN(S(=O)(=O)N(C)C)CC2)n1`: 4.62%; for `Cc1noc(C)c1CSc1nc(=O)ccn1C(C)C`: 5.95%; for `COCCNC(=O)[C@@H]1CN(c2ncccn2)C[C@H]2OCC[C@H]21`: -68.4%. With `COC(=O)CCC(=O)N1CCC2(CN(Cc3ccccc3)C2)C1` the figure was 12.3%; with `CCCn1nccc1NC(=O)CN1CCC[C@H]1CO`, -1.8%. On to `O=C(c1cscn1)N1C[C@@H](Oc2cccnc2)[C@H]2OCCC[C@H]21`, for which the cytotoxicity at 10 µM is 7.77%. With `CCSc1cccc(NCc2cccnc2)c1` the figure was 0.14%; with `COc1c(C(=O)NCc2cnn(C)c2C)nnn1Cc1ccccc1`, -11.3%; with `c1ccc(CCNC2CCc3ncnn3C2)nc1` (stereo unspecified), -4.03%. On to `O=C(c1ccc(C2CCCN2)s1)N1CCC2(CCCO2)CC1` (stereo unspecified), for which the cytotoxicity at 10 µM was -7.13%. For `Cc1cc(C)n(CC2CCCCN2C(=O)c2cnn(C)c2)n1` (stereo unspecified), the cytotoxicity at 10 µM worked out at 6.79%.
